A selection: hits, their analogues and other compounds. The true share with any hit is near 3.9%.
tim23-1 inh = inhibits growth of tim23-1 mutant yeast. S. cerevisiae tim23-1 growth, BacTiter-Glo luminescence, 24 h. inhibition, % at 20 µM. 330,000 compounds, 1.3% hits;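 active means growth inhibition of the mutant yeast at or above 50%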;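 further: temperature-sensitive mutant grown at 25 °C; plate controls were DMSO-treated mutant yeast for no effect and medium wells lacking yeast for full effect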
UPR CHOP act = activators of apoptotic arm of unfolded protein response (CHOP); CHO-CHOP luciferase reporter, UPR activation, luminescence; percent of tunicamycin response over DMSO baseline; activation, % at 10 µM; 330,000 compounds, 0.34% hits; AID 449763;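 active means at 10 µM dose, activation of 40% or more, normalized to positive control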;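 further: 100% = tunicamycin at 10 µg/mL and 0% = DMSO alone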
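Test system: CHO CHOP reporter cells. Input: 500 CHO-CHOP cells per well. Medium: F12 with 10% FBS. Technique: luciferase luminescence. Measure: percent activation relative to tunicamycin control. Dosing: 10 µM compound, 0.5% DMSO. Timing: 16-18 h cell attachment, then 6 h compound exposure, 37 °C.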
TIM10 inh = TIM10 yeast growth inhibition | S. cerevisiae TIM10 strain growth, BacTiter-Glo luminescence, 24 h | inhibition, % at 10 µM | 330,000 compounds, 1.4% hits | AID 463195;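 active means inhibition of 40% or more at the single tested concentration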;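 further: wild-type TIM10 isogenic control strain grown at permissive 25 °C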
UPR XBP1 act = activators of adaptive arm of unfolded protein response (XBP1); CHO-XBP1 luciferase reporter, IRE1-XBP1 UPR activation, luminescence; percent of tunicamycin response, DMSO as zero; 330,000 compounds, 0.33% hits; activation, % at 20 µM;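 active means versus positive control, 20 µM dose yields 30% or more activation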;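 further: 100% = tunicamycin at 10 µg/mL and 0% = DMSO only wells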
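Material: CHO-XBP1 cells stably carrying IRE1-XBP1-driven luciferase reporter / Amount: 1000 cells per well / Compound: 20 µM, 1% DMSO / Times: 6 h treatment, 37 °C / Detection: luciferase luminescence / Measure: % activation of reporter signal versus tunicamycin and DMSO controls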
tim10-1 inh = inhibits growth of tim10-1 mutant yeast; S. cerevisiae tim10-1 ts strain growth, BacTiter-Glo, 24 h; inhibition, % at 20 µM; 330,000 compounds, 2.2% hits; AID 463190;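 active means inhibition of at least 40%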;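 further: mutant grown at 25 °C; 0% = DMSO wells with yeast and 100% = wells holding no yeast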
tim10-1 conf = confirmation of tim10-1 mutant yeast growth inhibitors; S. cerevisiae tim10-1 ts strain growth, BacTiter-Glo, 24 h; 7,400 compounds, 56% hits; shares compounds with tim10-1 inh; inhibition, % at 20 µM;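 active means inhibition of yeast growth at or above a set limit in either of two repeat tests at 20 µM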;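 further: tim10-1 mutant grown at permissive 25 °C to find synthetic lethal compounds; 0% = DMSO yeast wells and 100% = medium wells without yeast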
* = called active by the depositor; / = not tested or not shown.

SMILES | tim23-1 inh | UPR CHOP act | TIM10 inh | UPR XBP1 act | tim10-1 inh | tim10-1 conf
O=C(O/N=C1/CCSc2ccccc21)c1ccc(F)cc1 | 25 | 4 | 26 | 0 | 23 | /
CCC(C)N(C(=O)CSc1nnc(COc2ccccc2F)n1N)C1CCS(=O)(=O)C1 (configuration not stated) | -34 | 0 | -13 | -1 | -19 | /
Cc1c([N+](=O)[O-])c(C(=O)Sc2ccc(Br)cc2)nn1C | 24 | 24 | 16 | 27 | 47* | 46*
CCOC(=O)N1CCC(NC(=O)c2ccc3c(Cl)c4c(nc3c2)CCCC4)CC1 | 42 | 3 | 21 | 5 | 41* | 17
COC(=O)/C=c1/s/c(=C(/C#N)C(=O)NCc2ccccc2)n(-c2ccccc2)c1=O | -17 | -2 | -42 | 0 | 2 | /
O=C(NCCc1nc2ccccc2[nH]1)C1CCC(=O)N(CCc2cccc(F)c2)C1 (configuration not stated) | -6 | 0 | -3 | -5 | -16 | /
CCCCn1c(N)c(N(CC(C)C)C(=O)c2cccc(S(=O)(=O)N3CCN(C)CC3)c2)c(=O)[nH]c1=O | 3 | -1 | -8 | -1 | -3 | /
NNC(=O)c1cccc(COc2ccc(Br)cc2)c1 | 46 | -1 | 26 | -3 | 39 | /
CC(=O)[C@H]1[C@H](c2cccc(Cl)c2)C(C#N)(C#N)[C@@H]2c3ccccc3C=CN21 | 30 | -1 | 31 | -1 | 48* | 23
Cc1ccc(OCCOc2cccc(Br)c2)c([N+](=O)[O-])n1 | 39 | 7 | -2 | 3 | 54* | 40*
CCOC(=O)c1ccc(NC(=O)c2nc[nH]c2C(=O)N(C)Cc2ccccc2)cc1 | 33 | 0 | 10 | 2 | 42* | 28
O=C(N1CCCCC1)N1CCN(S(=O)(=O)c2ccccc2)CC1 | 7 | 1 | 9 | 1 | 12 | /
COc1ccc(/C=N/NC(=O)CC(=O)N/N=C/c2ccc(OC)cc2)cc1 | -3 | 1 | 2 | -6 | 16 | /
O=C(/C=C/c1ccccc1Cl)c1cccnc1 | 15 | 2 | 4 | 3 | 29 | /
CN(C)C(=O)c1cn(-c2ccccc2)nc1-c1cccc([N+](=O)[O-])c1 | 20 | 0 | -13 | -1 | 35 | /
CCNc1nc(NCC)nc(-n2nc(C)cc2C)n1 | -2 | 11 | 1 | 6 | 27 | /
CC(=O)Nc1cccc(NC(=O)c2cc(-c3cccnc3)nc3ccc(Br)cc23)c1 | -4 | 4 | -2 | -2 | 2 | /
O=C(CSc1nnc(COc2ccccc2)n1-c1ccccc1)c1ccccc1 | 26 | 1 | 0 | 2 | 40* | 14
NC(=O)CSc1nc2sc3c(c2c2ncnn12)CCCC3 | 33 | -1 | 27 | 2 | 42* | 34*
S=C(NCC1CCCO1)N1CCN(c2nc(-c3ccccc3)cs2)CC1 (configuration not stated) | 30 | -1 | 7 | -2 | 53* | 29
O=C(c1cc(COc2cccc(C(F)(F)F)c2)on1)N1CCC(c2ccccc2)CC1 | 14 | 2 | 6 | -3 | 22 | /
COc1ccc(OC)c(-c2cc(C(=O)Nc3c(C)nn(Cc4ccc(Cl)cc4)c3C)no2)c1 | 34 | 3 | 34 | 11 | 43* | 32*
COC(=O)C(Cc1ccccc1)NC(=O)CNC(=O)c1ccccc1OC (configuration not stated) | 2 | 2 | 8 | 1 | 4 | /
COc1ccc(/C(C)=N/NC(=O)CNC(=O)/C=C\c2ccccc2)c(OC)c1 | 5 | 0 | 9 | -3 | 7 | /
Cc1nc2c(-c3ccccc3)cnn2c(N)c1-c1ccccc1 | 39 | -5 | 30 | -10 | 43* | 39*
SMILES | tim23-1 inh | UPR CHOP act | TIM10 inh | UPR XBP1 act | tim10-1 inh | tim10-1 conf
O=[n+]1c2c(n([O-])c3cc(F)c(N4CCCC4)cc31)CCCC2 | 0 | 2 | 1 | 5 | 24 | /
Clc1ccc(-c2nnc(Sc3nc4ccccc4o3)c3ccccc23)cc1 | 46 | 4 | 40 | 1 | 42* | 17
COc1cccc(N2CCN(S(=O)(=O)c3ccc4ccccc4c3)CC2)c1 | 26 | 2 | 14 | -3 | 23 | /
CCc1cccc(NC(=O)CS(=O)Cc2nc(-c3ccc(C)cc3)oc2C)c1 (configuration not stated) | 31 | 0 | 26 | -2 | 47* | 35*
CCOc1ccc(C(=O)NNC(=O)CCNC(=O)c2ccc(Br)cc2)cc1OC | -13 | -2 | -3 | -2 | 3 | /
CN(C)S(=O)(=O)Oc1ccsc1C(=O)Nc1ccc(Cl)c(Cl)c1 | 26 | -1 | 28 | 2 | 44* | 36*
Cc1ccc(N=Nc2c(N)[nH]n3c(=O)cc(-c4ccccc4)nc23)cc1 | 34 | 1 | 11 | 2 | 50* | 27
c1ccc(Sc2nc(N3CCCCC3)nc(N3CCCCC3)n2)nc1 | 21 | -1 | 23 | -1 | 41* | 21
CCCN(C(=O)/C=C/c1ccc(S(=O)(=O)N(CC)CC)cc1)C1CCS(=O)(=O)C1 (configuration not stated) | 26 | 1 | 17 | 0 | 19 | /
COc1cccc(-c2ncc3ccccc3c2COC(=O)CCCC(=O)O)c1 | 9 | -1 | 3 | -1 | -6 | /
O=C(Cc1c(F)cccc1Cl)NNC(=S)Nc1ccc(S(=O)(=O)Nc2ncccn2)cc1 | 12 | 0 | -3 | -3 | 4 | /
OCC1(Cc2cccc(Cl)c2)CCCN(Cc2ccc3cc(F)ccc3n2)C1 (configuration not stated) | 33 | -2 | 23 | 2 | 48* | 21
O=C(/C=C/c1cccc([N+](=O)[O-])c1)NCCSCc1ccc(Cl)cc1Cl | 37 | -2 | 30 | -3 | 42* | 35*
Cc1ccc(-c2csc(C3C(N)=NC(S)=C(C#N)C34CCCCC4)n2)cc1 (configuration not stated) | 33 | 2 | 33 | 1 | 45* | 19
O=C(CSc1nc2ccccc2[nH]1)N1c2ccccc2Sc2ccccc21 | 37 | 0 | 26 | -1 | 46* | 20
CC1CCCC(NC(=O)C2CC(=O)N(Cc3ccccc3)C2)C1C (configuration not stated) | 4 | -1 | -4 | -3 | -3 | /
COc1ccc(C)cc1NC(=O)CN1CCCN(S(=O)(=O)c2ccc(Br)cc2)CC1 | 22 | -2 | -29 | -2 | -110 | /
O=C(Nc1ncccc1O)c1cccc(S(=O)(=O)N2CCc3ccccc32)c1 | 32 | -1 | 24 | -5 | 33 | /
CCCCOP(=O)(c1ccc(N(C)C)cc1)C(O)c1ccccc1F (configuration not stated) | 24 | -1 | 31 | -3 | 43* | 21
CC(C)c1nc2sc3c(=S)nc[nH]c3c2c2c1CCC2 | 44 | 0 | 30 | 2 | 32 | /
Cc1cccc(-n2c(-c3ccc(Br)o3)n[nH]c2=S)c1 | 19 | 1 | 25 | 2 | 18 | /
CN(C)C(=O)CSc1nnc(-c2cc(-c3cccs3)nc3ccccc23)o1 | 34 | -2 | 32 | 3 | 40* | 38*
CC(C)c1ccc(S(=O)(=O)N2CCN(C(=O)Cc3ccsc3)CC2)cc1 | 27 | -1 | 13 | -2 | 43* | 12
